This note sets out measurements from ChEMBL document CHEMBL2086340, “Synthesis and biological evaluation of 2-benzylamino-4(5)-(6-methylpyridin-2-yl)-5(4)-([1,2,4]triazolo[1,5-a]-pyridin-6-yl)thiazoles as transforming growth factor-β type 1 receptor kinase inhibitors” (Eur J Med Chem, 2012).

Usually IC50 stands for the point on the concentration scale where inhibition reaches its midpoint.

The structures appear in SMILES notation.

Experiment [1] concerns the target T1, TGF-beta receptor type-1 (Homo sapiens, UniProt P36897).
T1 sequence (P36897 whole entry): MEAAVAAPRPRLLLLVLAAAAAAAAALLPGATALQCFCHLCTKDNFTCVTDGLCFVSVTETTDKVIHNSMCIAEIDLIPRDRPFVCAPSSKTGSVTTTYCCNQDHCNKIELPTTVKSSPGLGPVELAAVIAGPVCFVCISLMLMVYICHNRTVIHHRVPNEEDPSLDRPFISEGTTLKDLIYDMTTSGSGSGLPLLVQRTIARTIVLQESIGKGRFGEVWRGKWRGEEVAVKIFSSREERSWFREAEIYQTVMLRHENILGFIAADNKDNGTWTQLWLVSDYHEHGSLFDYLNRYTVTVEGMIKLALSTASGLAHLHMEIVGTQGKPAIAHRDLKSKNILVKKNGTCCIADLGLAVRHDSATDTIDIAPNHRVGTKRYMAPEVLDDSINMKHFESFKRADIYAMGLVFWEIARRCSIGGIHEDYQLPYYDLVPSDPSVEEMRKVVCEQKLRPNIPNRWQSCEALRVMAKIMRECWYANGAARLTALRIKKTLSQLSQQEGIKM
The experiment in a line: Inhibition of human recombinant GST-fused ALK5 expressed in Sf9 cells using casein as a substrate by radioisotopic protein kinase assay.

Experiment [2] concerns the target Mitogen-activated protein kinase 14 (Homo sapiens, UniProt Q16539). The experiment in a line: Inhibition of human recombinant p38alpha expressed in Escherichia coli using ATF2 as a substrate by radioisotopic protein kinase assay.
For experiment [3], the species on record is Homo sapiens. Description: Selectivity index, ratio of IC50 for human recombinant p38alpha to IC50 for human recombinant ALK5. The procedure, abridged: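 Index is IC50(p38α)/IC50(ALK5), each from a radioisotopic ³³P protein kinase assay run by a contract lab. The p38α was untagged human recombinant protein expressed in E. coli and purified on Ni–NTH–agarose, with ATF2 as substrate. The ALK5 kinase domain was human recombinant GST-fusion protein from baculovirus-infected Sf9 cells, with casein as substrate.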

Sequence of Mitogen-activated protein kinase 14 (Q16539 whole entry, the tested form may be a part): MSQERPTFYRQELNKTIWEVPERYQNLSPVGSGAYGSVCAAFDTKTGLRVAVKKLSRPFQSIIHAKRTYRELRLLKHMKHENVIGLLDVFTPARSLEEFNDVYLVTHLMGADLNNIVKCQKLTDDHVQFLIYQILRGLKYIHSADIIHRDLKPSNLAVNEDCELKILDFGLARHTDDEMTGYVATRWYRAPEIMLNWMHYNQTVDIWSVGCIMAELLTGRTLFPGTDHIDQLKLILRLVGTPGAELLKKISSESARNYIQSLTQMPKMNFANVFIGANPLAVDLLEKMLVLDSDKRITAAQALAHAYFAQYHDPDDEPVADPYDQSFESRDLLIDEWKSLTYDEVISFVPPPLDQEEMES

As to `COc1cccc(CNc2nc(-c3cccc(C)n3)c(-c3ccc4ncnn4c3)s2)c1`, the results for the IC50 in experiment [1] and in experiment [2] were 11.4 nM and over 10000 nM, respectively. The Ratio IC50 in experiment [3] is over 877.

`Cc1cccc(-c2nc(NCc3ccccc3F)sc2-c2ccc3ncnn3c2)n1`: the IC50 is 10.4 nM in experiment [1] and over 10000 nM in experiment [2]. In addition, the Ratio IC50 in experiment [3] was over 962.

Take `Cc1cccc(-c2nc(NCc3ccc(C(N)=O)cc3)sc2-c2ccc3ncnn3c2)n1`: the IC50 in experiment [1] was 25.7 nM; in experiment [2], over 10000 nM. Also, the Ratio IC50 in experiment [3] is over 389.

With `Cc1cccc(-c2nc(NCc3cccc(F)c3)sc2-c2ccc3ncnn3c2)n1`, the figures for the IC50 in experiment [1] and in experiment [2] were 7.01 nM and 3530 nM, respectively. For the same molecule, in experiment [3], the Ratio IC50 is 504.

With `COc1ccc(CNc2nc(-c3cccc(C)n3)c(-c3ccc4ncnn4c3)s2)cc1OC`, the IC50 in experiment [1] was 47.7 nM; in experiment [2], over 10000 nM. The Ratio IC50 in experiment [3] was over 210.

Take `Cc1cccc(-c2nc(NCc3ccc(F)cc3)sc2-c2ccc3ncnn3c2)n1`: the IC50 came out at 8.61 nM in experiment [1] and 9200 nM in experiment [2]. Moreover, the Ratio IC50 in experiment [3] is 1070.

For the molecule `Cc1cccc(-c2nc(NCc3cccc(C(N)=O)c3)sc2-c2ccc3ncnn3c2)n1`, the IC50 in experiment [1] was found to be 13.6 nM; in experiment [2] it was 6190 nM. Moreover, in experiment [3], the Ratio IC50 stood at 455.

`Cc1cccc(-c2[nH]c(Cc3cccc(C(N)=O)c3)nc2-c2ccc3nccnc3c2)n1`: the Ratio IC50 in experiment [3] came to 28.

As for `Cc1cccc(-c2nc(NCc3ccc(Cl)c(Cl)c3)sc2-c2ccc3ncnn3c2)n1`, the IC50 is 21.9 nM in experiment [1] and over 10000 nM in experiment [2]. For the same molecule, in experiment [3], the Ratio IC50 was over 457.

In the case of `Cc1cccc(-c2nc(NCc3ccccc3)sc2-c2ccc3ncnn3c2)n1`, the IC50 stood at 11.3 nM in experiment [1] and 5530 nM in experiment [2]. Besides, the Ratio IC50 in experiment [3] came out at 489.

As to `Cc1cccc(-c2sc(NCc3cccc(C#N)c3)nc2-c2ccc3ncnn3c2)n1`, the figures for the IC50 in experiment [1] and in experiment [2] were 25.1 nM and over 10000 nM, respectively. In experiment [3], the Ratio IC50 is over 398.

As to `Cc1cccc(CNc2nc(-c3cccc(C)n3)c(-c3ccc4ncnn4c3)s2)c1`, the IC50 is 11.2 nM in experiment [1] and 5370 nM in experiment [2]. The Ratio IC50 in experiment [3] came out at 479.

With `Cc1cccc(-c2sc(NCc3ccccc3)nc2-c2ccc3ncnn3c2)n1`, the IC50 in experiment [1] is 24.5 nM; in experiment [2], 8820 nM. The Ratio IC50 in experiment [3] is 360.

In the case of `Cc1cccc(-c2nc(NCc3ccc(Cl)cc3)sc2-c2ccc3ncnn3c2)n1`, the results for the IC50 in experiment [1] and in experiment [2] were 15.8 nM and over 10000 nM, respectively. Besides, in experiment [3], the Ratio IC50 was over 633.

For `Cc1cccc(-c2nc(NCc3ccccc3C)sc2-c2ccc3ncnn3c2)n1`, the IC50 in experiment [1] is 16.9 nM; in experiment [2] it was over 10000 nM. The Ratio IC50 in experiment [3] was over 592.

As to `Cc1cccc(-c2nc(NCc3ccccc3OC(F)(F)F)sc2-c2ccc3ncnn3c2)n1`, the values for the IC50 in experiment [1] and in experiment [2] were 35.9 nM and over 10000 nM, respectively. Besides, the Ratio IC50 in experiment [3] was over 279.

As to `Cc1cccc(-c2nc(NCc3ccc(OC(F)(F)F)cc3)sc2-c2ccc3ncnn3c2)n1`, the IC50 was 60.9 nM in experiment [1] and over 10000 nM in experiment [2]. In addition, in experiment [3], the Ratio IC50 is over 164.

Turning to `Cc1cccc(-c2sc(NCc3ccccc3F)nc2-c2ccc3ncnn3c2)n1`, the IC50 in experiment [1] is 21.2 nM; in experiment [2], over 10000 nM. Moreover, the Ratio IC50 in experiment [3] was over 472.

On to `Cc1cccc(-c2nc(NCc3ccc(F)c(F)c3)sc2-c2ccc3ncnn3c2)n1`, for which the IC50 is 7.43 nM in experiment [1] and 3580 nM in experiment [2]. The Ratio IC50 in experiment [3] worked out at 482.

Regarding `Cc1cccc(-c2nc(NCc3ccccc3Cl)sc2-c2ccc3ncnn3c2)n1`, the values for the IC50 in experiment [1] and in experiment [2] were 15.5 nM and 5860 nM, respectively. Further, the Ratio IC50 in experiment [3] was found to be 378.

On to `Cc1cccc(-c2nc(NCc3cccc(C)c3C)sc2-c2ccc3ncnn3c2)n1`, for which the figures for the IC50 in experiment [1] and in experiment [2] were 22.1 nM and over 10000 nM, respectively. The Ratio IC50 in experiment [3] is over 452.

Turning to `Cc1cccc(-c2sc(NCc3cccc(C(N)=O)c3)nc2-c2ccc3ncnn3c2)n1`, the IC50 in experiment [1] was 12 nM; in experiment [2], over 10000 nM. In addition, the Ratio IC50 in experiment [3] was over 833.

As for `Cc1cc(C)cc(CNc2nc(-c3cccc(C)n3)c(-c3ccc4ncnn4c3)s2)c1`, the 50% inhibitory concentration (IC50) in experiment [1] was 22 nM; in experiment [2], over 10000 nM. The Ratio IC50 in experiment [3] is over 455.

Consider `Cc1cccc(-c2nc(NCc3cccc(OC(F)(F)F)c3)sc2-c2ccc3ncnn3c2)n1`, for which the figures for the IC50 in experiment [1] and in experiment [2] were 19.3 nM and 7390 nM, respectively. For the same molecule, the Ratio IC50 in experiment [3] is 383.

As to `Cc1cccc(-c2nc(NCc3cccc(Cl)c3Cl)sc2-c2ccc3ncnn3c2)n1`, the IC50 in experiment [1] was 34.3 nM; in experiment [2] it was over 10000 nM. In addition, the Ratio IC50 in experiment [3] is over 292.

As for `Cc1cccc(-c2nc(NCc3cccc(Cl)c3)sc2-c2ccc3ncnn3c2)n1`, the IC50 in experiment [1] amounted to 10.2 nM; in experiment [2], 3280 nM. Further, the Ratio IC50 in experiment [3] was determined as 322.

Take `Cc1cccc(-c2nc(NCc3cccc(F)c3F)sc2-c2ccc3ncnn3c2)n1`: the figures for the IC50 in experiment [1] and in experiment [2] were 29.4 nM and 7200 nM, respectively. Moreover, the Ratio IC50 in experiment [3] is 245.

Regarding `Cc1ccc(CNc2nc(-c3cccc(C)n3)c(-c3ccc4ncnn4c3)s2)cc1`, the IC50 was 8.75 nM in experiment [1] and over 10000 nM in experiment [2]. Besides, the Ratio IC50 in experiment [3] is over 1140.

On to `COc1ccc(CNc2nc(-c3cccc(C)n3)c(-c3ccc4ncnn4c3)s2)cc1`, for which the IC50 in experiment [1] is 24.3 nM; in experiment [2] it was over 10000 nM. Further, the Ratio IC50 in experiment [3] was over 412.

As for `Cc1cccc(-c2nc(NCc3cccc(C#N)c3)sc2-c2ccc3ncnn3c2)n1`, the IC50 came to 9.26 nM in experiment [1] and 3780 nM in experiment [2]. In addition, the Ratio IC50 in experiment [3] amounted to 408.

Consider `COc1cccc(CNc2nc(-c3cccc(C)n3)c(-c3ccc4ncnn4c3)s2)c1OC`, for which the IC50 is 43.5 nM in experiment [1] and over 10000 nM in experiment [2]. In experiment [3], the Ratio IC50 is over 230.

In the case of `COc1cc(CNc2nc(-c3cccc(C)n3)c(-c3ccc4ncnn4c3)s2)cc(OC)c1`, the IC50 is 16.5 nM in experiment [1] and 7990 nM in experiment [2]. Besides, in experiment [3], the Ratio IC50 was 484.

`Cc1cccc(-c2nc(NCc3ccc(C#N)cc3)sc2-c2ccc3ncnn3c2)n1`: the figures for the IC50 in experiment [1] and in experiment [2] were 30.8 nM and over 10000 nM, respectively. Also, the Ratio IC50 in experiment [3] is over 325.

With `Cc1cccc(-c2nc(NCc3cc(F)cc(F)c3)sc2-c2ccc3ncnn3c2)n1`, the IC50 turned out to be 8.92 nM in experiment [1] and 3820 nM in experiment [2]. Moreover, the Ratio IC50 in experiment [3] was found to be 428.

On to `Cc1cccc(-c2nc(NCc3cc(Cl)cc(Cl)c3)sc2-c2ccc3ncnn3c2)n1`, for which the values for the IC50 in experiment [1] and in experiment [2] were 15.1 nM and over 10000 nM, respectively. Also, the Ratio IC50 in experiment [3] was over 662.
